# Reference: ChEMBL document CHEMBL3407461 (J Med Chem, 2014)
# Activity calls are given as the source filed them.
# Tests used:
# Cytochrome P450 3A4 = Cytochrome P450 3A4 (Homo sapiens, UniProt P08684); assay: Inhibition of CYP3A4 in human microsomes preincubated for 5 mins before substrate addition measured after 10 mins by LC/MS/MS analysis; type: ADME
# CYP2D6 = CYP2D6 (Homo sapiens, UniProt P10635); assay: Inhibition of CYP2D6 in human microsomes preincubated at 10 uM for 5 mins before substrate addition measured after 10 mins by LC/MS/MS analysis; type: ADME
# Liver microsome [1] = assay: Half life in human liver microsomes at 100 uM by LC-MS/MS analysis; type: ADME
# Cytochrome P450 2C9 = Cytochrome P450 2C9 (Homo sapiens, UniProt P11712); assay: Inhibition of CYP2C9 in human microsomes preincubated for 5 mins before substrate addition measured after 10 mins by LC/MS/MS analysis; type: ADME
# [2] = target: Adenosine receptor A2a (Homo sapiens) (UniProt P29274); assay: Displacement of [3H]CGS21680 from human recombinant A2A adenosine receptor expressed in HEK293 cells at 10 uM after 60 mins by liquid scintillation counting; type: cell-based
# Mus musculus [3] = assay: Antinociceptive activity in chronic constriction injury neutropathic pain CD-1 mouse model assessed as maximum protection on ipsilateral hind paw at 3 umol/kg, po after 30 mins to 5 hrs post dose relative to control; type: functional; conditions: CD-1, po
# Plasma [4] = assay: Fraction unbound in human plasma at 10 uM after 5 hrs by LC-MS/MS analysis; type: ADME, cell-free
# Cytochrome P450 1A2 = target: T1, Cytochrome P450 1A2 (Homo sapiens, UniProt P05177); assay: Inhibition of CYP1A2 in human microsomes preincubated for 5 mins before substrate addition measured after 10 mins by LC/MS/MS analysis; type: ADME
# T1 sequence (P05177 whole entry): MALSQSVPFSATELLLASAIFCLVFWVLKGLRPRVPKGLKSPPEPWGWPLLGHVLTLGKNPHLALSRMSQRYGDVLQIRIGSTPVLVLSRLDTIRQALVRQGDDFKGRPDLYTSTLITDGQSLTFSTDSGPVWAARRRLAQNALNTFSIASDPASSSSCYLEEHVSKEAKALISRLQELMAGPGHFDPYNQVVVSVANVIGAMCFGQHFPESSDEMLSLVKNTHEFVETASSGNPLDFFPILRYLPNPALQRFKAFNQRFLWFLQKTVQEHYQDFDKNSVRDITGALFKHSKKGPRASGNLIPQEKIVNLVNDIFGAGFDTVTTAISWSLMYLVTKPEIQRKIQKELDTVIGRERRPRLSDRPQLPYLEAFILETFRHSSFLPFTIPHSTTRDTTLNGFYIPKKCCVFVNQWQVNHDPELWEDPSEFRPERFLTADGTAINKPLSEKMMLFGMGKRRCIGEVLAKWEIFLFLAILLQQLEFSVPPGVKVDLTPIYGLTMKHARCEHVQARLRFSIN
# Mus musculus [5] = assay: Antinociceptive activity in chronic constriction injury neutropathic pain CD-1 mouse model at 3 umol/kg, po after 3 hrs post dose relative to control; type: functional
# [6] = target: T2, Adenosine receptor A1 (Homo sapiens) (UniProt P30542); assay: Displacement of [3H]R-PIA from human recombinant A1 adenosine receptor expressed in CHO cells at 10 uM after 60 mins by liquid scintillation counting; type: cell-based
# T2 sequence (whole entry): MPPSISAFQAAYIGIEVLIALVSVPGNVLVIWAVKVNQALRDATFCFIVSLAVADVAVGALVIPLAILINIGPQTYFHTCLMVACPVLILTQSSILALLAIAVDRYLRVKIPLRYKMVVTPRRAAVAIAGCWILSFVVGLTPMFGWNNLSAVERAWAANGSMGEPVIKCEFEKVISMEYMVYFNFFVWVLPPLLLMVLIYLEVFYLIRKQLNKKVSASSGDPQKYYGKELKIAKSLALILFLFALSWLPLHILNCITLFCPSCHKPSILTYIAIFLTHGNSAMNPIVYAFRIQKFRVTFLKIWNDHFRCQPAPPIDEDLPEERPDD
# Liver microsome [7] = assay: Half life in rat liver microsomes at 100 uM by LC-MS/MS analysis; type: ADME
# Plasma [8] = assay: Fraction unbound in rat plasma at 10 uM after 5 hrs by LC-MS/MS analysis; type: ADME, cell-free
# [9] = Aqueous solubility of the compound at pH 7.4 by pION Method; type: physicochemical; conditions: buffer
# CYP2C9 = CYP2C9 (Homo sapiens, UniProt P11712); assay: Inhibition of CYP2C9 in human microsomes preincubated at 10 uM for 5 mins before substrate addition measured after 10 mins by LC/MS/MS analysis; type: ADME
# Mus musculus [10] = assay: Antinociceptive activity in chronic constriction injury neutropathic pain CD-1 mouse model assessed as time for peak protection at 3 umol/kg, po; type: functional
# Procedure, shortened: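 Male CD-1 mice (25−30 g), chronic constriction injury of left sciatic nerve (Bennett model) under isoflurane. Dosed by gavage (3 μmol/kg, 0.2 mL) at peak mechano-allodynia on day 7; vehicle 10% DMSO in 0.5% methylcellulose. Paw withdrawal threshold (g) measured on the ipsilateral hind paw from 30 min to 5 h post dose. Expressed as % reversal, mean ± SEM over n animals.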
# [11] = Half life of the compound in simulated intestinal fluid at pH 6.5; type: ADME; conditions: simulated gi fluid
# Cytochrome P450 2C19 = Cytochrome P450 2C19 (Homo sapiens, UniProt P33261); assay: Inhibition of CYP2C19 in human microsomes preincubated for 5 mins before substrate addition measured after 10 mins by LC/MS/MS analysis; type: ADME
# Liver microsome [12] = assay: Intrinsic clearance in human liver microsomes assessed per mg protein at 100 uM by LC-MS/MS analysis; type: ADME
# CYP1A2 = CYP1A2 (Homo sapiens, UniProt P05177); assay: Inhibition of CYP1A2 in human microsomes preincubated at 10 uM for 5 mins before substrate addition measured after 10 mins by LC/MS/MS analysis; type: ADME
# Plasma [13] = assay: Fraction unbound in mouse plasma at 10 uM after 5 hrs by LC-MS/MS analysis; type: ADME, cell-free
# [14] = target: Adenosine receptor A2a (Mus musculus) (UniProt Q60613); assay: Displacement of [3H]CGS21680 from mouse A2A adenosine receptor expressed in HEK293 cells at 10 uM after 60 mins by liquid scintillation counting; type: cell-based
# Liver = assay: Half life in mouse liver microsomes at 100 uM by LC-MS/MS analysis; type: ADME
# CYP2C19 = CYP2C19 (Homo sapiens, UniProt P33261); assay: Inhibition of CYP2C19 in human microsomes preincubated at 10 uM for 5 mins before substrate addition measured after 10 mins by LC/MS/MS analysis; type: ADME
# CYP3A4 = CYP3A4 (Homo sapiens, UniProt P08684); assay: Inhibition of CYP3A4 in human microsomes preincubated at 10 uM for 5 mins before substrate addition measured after 10 mins by LC/MS/MS analysis; type: ADME
# [15] = Half life of the compound in simulated gastric fluid at pH 1.6; type: ADME; conditions: simulated gi fluid
# Cytochrome P450 2D6 = Cytochrome P450 2D6 (Homo sapiens, UniProt P10635); assay: Inhibition of CYP2D6 in human microsomes preincubated for 5 mins before substrate addition measured after 10 mins by LC/MS/MS analysis; type: ADME
# CHO [16] = assay: Selectivity ratio of Ki for mouse A3 adenosine receptor expressed in HEK293 cells to Ki for human recombinant A3 adenosine receptor expressed in CHO cells; type: cell-based
# Adenosine receptor A3 = Adenosine receptor A3 (Mus musculus, UniProt Q61618); assay: Displacement of [125I]I-AB-MECA from mouse A3 adenosine receptor expressed in HEK293 cells after 60 mins by liquid scintillation counting; type: cell-based
# [17] = target: Voltage-gated inwardly rectifying potassium channel KCNH2 (Homo sapiens, UniProt Q12809); assay: Inhibition of human ERG by PDSP screening
# CHO [18] = assay: Selectivity ratio of IC50 for human ERG to IC50 for human recombinant A3 adenosine receptor expressed in CHO cells; type: cell-based
# [19] = target: T3, Adenosine receptor A1 (Mus musculus) (UniProt Q60612); assay: Displacement of [125I]I-AB-MECA from mouse A1 adenosine receptor expressed in HEK293 cells at 10 uM after 60 mins by liquid scintillation counting
# T3 sequence (whole entry): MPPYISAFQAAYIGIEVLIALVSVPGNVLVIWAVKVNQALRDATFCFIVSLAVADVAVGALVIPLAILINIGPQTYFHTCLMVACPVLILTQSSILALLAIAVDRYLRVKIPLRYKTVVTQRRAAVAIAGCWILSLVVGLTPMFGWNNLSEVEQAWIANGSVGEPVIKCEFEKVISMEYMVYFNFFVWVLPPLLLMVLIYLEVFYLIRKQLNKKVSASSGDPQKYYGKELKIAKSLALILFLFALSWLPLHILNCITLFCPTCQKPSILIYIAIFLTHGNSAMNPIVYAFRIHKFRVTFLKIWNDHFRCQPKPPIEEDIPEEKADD
# [20] = Permeability across apical to basolateral side of human Caco2 cells expressing P-gp; type: ADME, cell-based; conditions: caco-2
# hERG (KCNH2) = hERG (KCNH2) (Homo sapiens, UniProt Q12809); assay: Inhibition of human ERG at 10 uM by PDSP screening
# [21] = target: Sigma non-opioid intracellular receptor 1 (Homo sapiens) (UniProt Q99720); assay: Binding affinity to sigma1 receptor (unknown origin) by PDSP screening
# Homo sapiens = organism: Homo sapiens; assay: Binding affinity to sigma2 receptor (unknown origin) by PDSP screening
# [22] = target: Translocator protein (Homo sapiens) (UniProt P30536); assay: Binding affinity to TSPO (unknown origin) by PDSP screening
# [23] = target: T4, Adenosine receptor A3 (Mus musculus) (UniProt Q61618); assay: Agonist activity at mouse A3 adenosine receptor expressed in HEK293 cells assessed as inhibition of forskolin-stimulated cAMP production after 15 mins relative to control; type: functional, cell-based
# T4 sequence (whole entry): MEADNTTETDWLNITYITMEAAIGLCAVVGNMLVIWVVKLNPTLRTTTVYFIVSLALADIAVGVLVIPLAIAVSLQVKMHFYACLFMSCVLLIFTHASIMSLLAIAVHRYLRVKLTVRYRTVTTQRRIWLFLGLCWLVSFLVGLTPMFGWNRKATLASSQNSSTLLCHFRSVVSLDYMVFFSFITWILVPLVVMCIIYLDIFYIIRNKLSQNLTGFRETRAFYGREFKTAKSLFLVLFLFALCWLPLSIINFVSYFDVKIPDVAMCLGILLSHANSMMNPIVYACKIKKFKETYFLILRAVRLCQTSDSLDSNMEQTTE
# Procedure, shortened: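 2 × 10^5 cells/tube, coincubated with forskolin 10 μM plus ligand for 15 min at 37 °C with shaking. Stopped with HCl. cAMP in supernatant measured by competitive binding.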
# Chain of Adenosine receptor A2a (Mus musculus) (Q60613 whole entry): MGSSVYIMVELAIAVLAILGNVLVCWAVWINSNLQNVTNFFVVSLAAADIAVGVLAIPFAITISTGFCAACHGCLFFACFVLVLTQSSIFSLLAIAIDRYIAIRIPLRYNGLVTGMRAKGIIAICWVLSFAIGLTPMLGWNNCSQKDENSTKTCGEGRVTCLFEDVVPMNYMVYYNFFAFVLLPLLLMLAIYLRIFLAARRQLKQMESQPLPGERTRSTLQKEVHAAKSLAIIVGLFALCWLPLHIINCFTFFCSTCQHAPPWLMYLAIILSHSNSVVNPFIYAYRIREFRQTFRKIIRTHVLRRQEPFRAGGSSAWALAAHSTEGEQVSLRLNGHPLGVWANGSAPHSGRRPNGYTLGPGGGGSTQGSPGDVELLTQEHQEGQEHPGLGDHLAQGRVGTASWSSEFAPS
# Chain of Adenosine receptor A2a (Homo sapiens) (P29274 whole entry): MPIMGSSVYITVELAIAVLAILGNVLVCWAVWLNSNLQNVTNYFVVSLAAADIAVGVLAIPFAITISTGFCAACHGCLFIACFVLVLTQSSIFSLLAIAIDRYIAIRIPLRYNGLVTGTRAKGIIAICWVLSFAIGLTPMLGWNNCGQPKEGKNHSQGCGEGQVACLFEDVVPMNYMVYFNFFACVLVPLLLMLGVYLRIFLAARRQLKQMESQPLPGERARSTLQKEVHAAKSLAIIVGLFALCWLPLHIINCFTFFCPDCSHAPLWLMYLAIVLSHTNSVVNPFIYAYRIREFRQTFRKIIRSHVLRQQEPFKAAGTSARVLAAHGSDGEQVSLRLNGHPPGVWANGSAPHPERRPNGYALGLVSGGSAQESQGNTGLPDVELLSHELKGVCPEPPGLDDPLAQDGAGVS
# Chain of Cytochrome P450 2C19 (P33261 whole entry): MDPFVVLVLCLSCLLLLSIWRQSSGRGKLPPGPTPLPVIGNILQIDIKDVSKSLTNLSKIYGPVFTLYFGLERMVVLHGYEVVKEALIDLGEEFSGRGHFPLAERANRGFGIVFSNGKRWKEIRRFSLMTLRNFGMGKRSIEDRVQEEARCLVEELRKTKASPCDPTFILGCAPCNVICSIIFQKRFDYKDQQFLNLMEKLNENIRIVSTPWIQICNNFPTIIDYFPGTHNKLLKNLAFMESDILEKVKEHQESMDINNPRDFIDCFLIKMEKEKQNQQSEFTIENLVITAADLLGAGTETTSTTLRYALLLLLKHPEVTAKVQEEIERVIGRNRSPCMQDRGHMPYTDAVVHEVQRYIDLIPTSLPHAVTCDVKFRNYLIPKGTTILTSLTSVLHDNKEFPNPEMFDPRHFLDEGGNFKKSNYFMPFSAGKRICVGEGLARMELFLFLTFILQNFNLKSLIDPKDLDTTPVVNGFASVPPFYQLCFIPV
# Chain of Cytochrome P450 2D6 (P10635 whole entry): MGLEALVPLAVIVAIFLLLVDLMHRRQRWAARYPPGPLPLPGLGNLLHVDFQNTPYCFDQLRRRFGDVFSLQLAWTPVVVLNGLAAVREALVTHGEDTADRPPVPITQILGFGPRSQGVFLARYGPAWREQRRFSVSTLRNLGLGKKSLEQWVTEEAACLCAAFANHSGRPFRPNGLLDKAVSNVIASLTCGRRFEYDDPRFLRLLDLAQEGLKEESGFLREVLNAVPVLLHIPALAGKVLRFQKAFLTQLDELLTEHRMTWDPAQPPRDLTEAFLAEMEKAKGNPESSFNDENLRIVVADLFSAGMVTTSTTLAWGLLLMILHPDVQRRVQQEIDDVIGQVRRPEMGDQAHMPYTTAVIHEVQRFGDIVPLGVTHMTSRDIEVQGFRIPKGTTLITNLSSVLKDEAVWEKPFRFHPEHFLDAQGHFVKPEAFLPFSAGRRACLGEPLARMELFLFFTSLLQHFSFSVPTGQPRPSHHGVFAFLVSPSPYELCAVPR
# Chain of Cytochrome P450 2C9 (P11712 whole entry): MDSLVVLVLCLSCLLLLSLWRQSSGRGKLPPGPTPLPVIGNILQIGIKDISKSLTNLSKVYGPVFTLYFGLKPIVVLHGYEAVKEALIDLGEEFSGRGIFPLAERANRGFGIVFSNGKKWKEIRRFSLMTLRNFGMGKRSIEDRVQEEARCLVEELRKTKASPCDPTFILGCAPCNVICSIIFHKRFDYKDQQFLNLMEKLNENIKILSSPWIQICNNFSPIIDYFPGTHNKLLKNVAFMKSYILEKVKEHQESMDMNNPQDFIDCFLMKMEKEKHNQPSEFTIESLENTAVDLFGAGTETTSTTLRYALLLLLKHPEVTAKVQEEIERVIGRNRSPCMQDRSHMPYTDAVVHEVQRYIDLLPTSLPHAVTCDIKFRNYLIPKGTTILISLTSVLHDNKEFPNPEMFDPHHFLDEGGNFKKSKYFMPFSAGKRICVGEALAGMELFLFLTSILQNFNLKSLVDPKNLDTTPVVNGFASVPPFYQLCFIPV
# Chain of Cytochrome P450 3A4 (P08684 whole entry): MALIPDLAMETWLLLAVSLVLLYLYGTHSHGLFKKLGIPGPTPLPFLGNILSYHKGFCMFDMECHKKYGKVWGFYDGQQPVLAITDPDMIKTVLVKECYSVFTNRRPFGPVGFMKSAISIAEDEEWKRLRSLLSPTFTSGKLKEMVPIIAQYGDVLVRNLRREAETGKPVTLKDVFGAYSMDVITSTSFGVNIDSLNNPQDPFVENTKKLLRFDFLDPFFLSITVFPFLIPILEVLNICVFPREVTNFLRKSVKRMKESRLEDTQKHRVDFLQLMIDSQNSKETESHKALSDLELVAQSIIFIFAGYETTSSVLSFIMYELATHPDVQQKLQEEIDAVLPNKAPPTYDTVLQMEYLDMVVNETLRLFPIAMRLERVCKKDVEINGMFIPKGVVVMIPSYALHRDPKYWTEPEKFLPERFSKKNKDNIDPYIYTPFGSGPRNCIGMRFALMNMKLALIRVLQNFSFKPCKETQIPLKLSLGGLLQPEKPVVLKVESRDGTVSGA
# Chain of Voltage-gated inwardly rectifying potassium channel KCNH2 (Q12809 whole entry): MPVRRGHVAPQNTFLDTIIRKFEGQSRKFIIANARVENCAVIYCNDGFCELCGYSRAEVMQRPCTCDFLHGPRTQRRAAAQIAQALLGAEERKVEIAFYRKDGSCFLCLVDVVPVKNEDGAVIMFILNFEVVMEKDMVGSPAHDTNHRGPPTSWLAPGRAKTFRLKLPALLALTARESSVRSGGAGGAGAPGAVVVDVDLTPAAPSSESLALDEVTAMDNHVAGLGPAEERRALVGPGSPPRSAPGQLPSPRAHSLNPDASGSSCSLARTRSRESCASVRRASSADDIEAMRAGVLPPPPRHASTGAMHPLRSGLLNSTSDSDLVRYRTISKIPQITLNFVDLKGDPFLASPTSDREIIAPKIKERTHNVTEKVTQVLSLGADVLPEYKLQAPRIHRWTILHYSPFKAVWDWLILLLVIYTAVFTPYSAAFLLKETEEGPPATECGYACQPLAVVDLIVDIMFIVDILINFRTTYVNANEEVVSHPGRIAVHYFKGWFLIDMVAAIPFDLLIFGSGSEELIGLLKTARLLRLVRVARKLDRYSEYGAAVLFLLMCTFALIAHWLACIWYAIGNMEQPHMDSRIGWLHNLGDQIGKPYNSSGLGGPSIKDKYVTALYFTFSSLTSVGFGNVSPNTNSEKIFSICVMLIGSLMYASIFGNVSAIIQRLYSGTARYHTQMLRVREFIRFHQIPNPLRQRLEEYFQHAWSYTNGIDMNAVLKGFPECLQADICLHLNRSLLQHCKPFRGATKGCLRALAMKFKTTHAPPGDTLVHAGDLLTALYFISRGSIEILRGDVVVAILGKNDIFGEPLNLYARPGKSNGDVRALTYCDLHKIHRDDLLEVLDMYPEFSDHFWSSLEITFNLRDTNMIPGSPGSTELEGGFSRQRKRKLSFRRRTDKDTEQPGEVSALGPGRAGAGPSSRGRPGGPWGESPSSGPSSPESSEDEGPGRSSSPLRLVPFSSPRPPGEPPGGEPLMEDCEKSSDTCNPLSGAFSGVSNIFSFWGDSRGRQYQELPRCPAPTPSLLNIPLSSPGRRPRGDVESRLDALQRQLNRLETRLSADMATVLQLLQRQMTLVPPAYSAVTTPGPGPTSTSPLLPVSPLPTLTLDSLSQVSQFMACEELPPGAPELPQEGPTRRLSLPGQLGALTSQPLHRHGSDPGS
# Chain of CYP2C19 (P33261 whole entry): as the sequence (P33261 whole entry) above
# Chain of Sigma non-opioid intracellular receptor 1 (Homo sapiens) (Q99720 whole entry): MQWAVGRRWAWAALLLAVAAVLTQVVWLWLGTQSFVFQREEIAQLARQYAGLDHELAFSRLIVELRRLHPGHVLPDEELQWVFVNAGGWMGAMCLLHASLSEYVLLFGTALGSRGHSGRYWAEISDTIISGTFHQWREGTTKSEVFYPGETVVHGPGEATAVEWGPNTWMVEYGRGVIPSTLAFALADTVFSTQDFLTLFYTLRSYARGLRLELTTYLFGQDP
# Chain of CYP2D6 (P10635 whole entry): as the sequence (P10635 whole entry) above
# Chain of CYP3A4 (P08684 whole entry): as the sequence (P08684 whole entry) above
# Chain of Translocator protein (Homo sapiens) (P30536 whole entry): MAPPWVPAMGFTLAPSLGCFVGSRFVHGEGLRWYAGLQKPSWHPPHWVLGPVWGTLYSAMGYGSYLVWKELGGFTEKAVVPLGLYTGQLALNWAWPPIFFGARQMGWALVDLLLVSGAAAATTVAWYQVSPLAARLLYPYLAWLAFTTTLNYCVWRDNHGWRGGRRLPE
SMILES,IC50 (Cytochrome P450 3A4),IC50 (Cytochrome P450 2C9),inhibition [2],Emax at 3 µmol/kg (Mus musculus [3]),IC50 (Cytochrome P450 1A2),Activity (Mus musculus [5]),inhibition [6],Time (Mus musculus [10]),IC50 (Cytochrome P450 2C19),CLH (Liver microsome [12]),inhibition [14],IC50 (Cytochrome P450 2D6),IC50 [17],inhibition [19],permeability [20],further results
CNC(=O)[C@@]12C[C@@H]1[C@@H](n1cnc3c(NC)nc(C#Cc4ccc(Br)s4)nc31)[C@H](O)[C@@H]2O,> 7 µM,> 7 µM,19%,100%,> 7 µM,48.7%,18%,1 h,> 7 µM,3.38 µL/min,10%,7.4 µM,–,–,–,"inhibition at 10 min, 10 µM (CYP2D6): 57.5%; t1/2 (Liver microsome [1]): 3.42 h; Fu (Plasma [4]): 2.67%; t1/2 (Liver microsome [7]): 1.52 h; Fu (Plasma [8]): 4.04%; solubility [9]: 0.0156 mg/mL; inhibition at 10 min, 10 µM (CYP2C9): 24.2%; t1/2 [11]: > 8 h; inhibition at 10 min, 10 µM (CYP1A2): 15%; Fu (Plasma [13]): 2.75%; t1/2 (Liver): 1.6 h; inhibition at 10 min, 10 µM (CYP2C19): 34%; inhibition at 10 min, 10 µM (CYP3A4): 3.1%; t1/2 [15]: > 8 h"
CNC(=O)[C@@]12C[C@@H]1[C@@H](n1cnc3c(NC)nc(C#Cc4ccc(F)c(F)c4)nc31)[C@H](O)[C@@H]2O,–,–,–,99%,–,28.7%,–,1 h,–,–,–,–,27 µM,–,–,Ratio Ki (CHO [16]): > 30; Ki (Adenosine receptor A3): 0.086 µM; Ratio IC50 (CHO [18]): > 10000
CNC(=O)[C@@]12C[C@@H]1[C@@H](n1cnc3c(NC)nc(C#Cc4ccco4)nc31)[C@H](O)[C@@H]2O,–,–,18%,100%,–,27.6%,30%,1 h,–,–,17%,–,–,59%,permeable,inhibition at 10 µM (hERG (KCNH2)): 21%
CNC(=O)[C@@]12C[C@@H]1[C@@H](n1cnc3c(NC)nc(C#Cc4ccc(Cl)s4)nc31)[C@H](O)[C@@H]2O,> 10 µM,> 10 µM,24%,93.3%,> 10 µM,82.8%,6%,0.5 h,> 10 µM,3.69 µL/min,7%,> 10 µM,12.9 µM,38%,permeable,Activity [21]: Active; Activity (Homo sapiens): Active; Activity [22]: Active; Imax [23]: 35%
